Source: ChEMBL document CHEMBL4390648, “Chemical synthesis, crystal structure, versatile evaluation of their biological activities and molecular simulations of novel pyrithiobac derivatives” (Eur J Med Chem, 2019)
Converted amounts (≈) assume the structure as drawn.

Tests used:
[1] = test system: Brassica rapa subsp. oleifera; assay: Post-emergence herbicidal activity against Brassica campestris assessed as reduction in growth at 300g/ha measured after 24 days by green house pot method relative to control; assay type: functional; settings: 576 h
[2] = test system: Digitaria adscendens; assay: Pre-emergence herbicidal activity against Digitaria adscendens assessed as reduction in growth at 300g/ha measured after 24 days by green house pot method relative to control; assay type: functional; settings: 576 h
[3] = test system: Candida albicans; assay: Antifungal activity against Candida albicans SC5314 grown in RPMI 1640 medium incubated for 24 hrs by microdilution method; assay type: functional; settings: SC5314, 24 h
Procedure, shortened: (§1)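 C. albicans standard strain SC5314 and clinical isolates g5 and 17# tested by broth microdilution in YNB or RPMI 1640 medium. Plates incubated at 35 °C for up to 72 h, with visual readings taken at 24 h. MIC taken as the lowest concentration preventing visible growth.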

[4] = test system: Candida albicans; assay: Antifungal activity against Candida albicans isolate 17 grown in RPMI 1640 medium incubated for 24 hrs by microdilution method; assay type: functional; settings: isolate 17, 24 h; procedure, shortened: as §1
[5] = test system: Brassica rapa subsp. oleifera; assay: Herbicidal activity against Brassica campestris L assessed as inhibition of rape root growth at 100 mg/l root growth incubated for 48 hrs relative to control; assay type: functional
Procedure, shortened: (§2)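 Rape seeds soaked in distilled water for 4 h, then placed on filter paper wetted with inhibitor solution, 15 seeds per 6-cm dish. Germinated in the dark at 28 °C for 48 h. Mean length of 10 roots per plate measured.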

[6] = test system: Tobacco mosaic virus; assay: Antiviral activity against Tobacco mosaic virus inoculated in Nicotiana tabacum leaves assessed as passivation by measuring local lesion numbers at 500 mg/l pre-incubated with virus for 30 mins followed by inoculation and measured up to 4 days; assay type: functional
Procedure, shortened: (§3)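 Passivation assay: TMV mixed with an equal volume of compound solution for 30 min, then rubbed onto the left half of N. tabacum L. leaves. The right half received virus mixed with solvent as control. Local lesions counted 3–4 days after inoculation. Compounds tested at 500 or 100 mg/L.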

[7] = test system: Candida albicans; assay: Antifungal activity against Candida albicans isolate 17 grown in YNB medium incubated for 24 hrs by microdilution method; assay type: functional; settings: isolate 17, 24 h; procedure, shortened: as §1
[8] = test system: Candida albicans; assay: Antifungal activity against Candida albicans isolate g5 grown in RPMI 1640 medium incubated for 24 hrs by microdilution method; assay type: functional; settings: isolate g5, 24 h; procedure, shortened: as §1
[9] = test system: Tobacco mosaic virus; assay: Antiviral activity against Tobacco mosaic virus inoculated in Nicotiana tabacum leaves assessed as passivation by measuring local lesion numbers at 100 mg/l pre-incubated with virus for 30 mins followed by inoculation and measured up to 4 days; assay type: functional; procedure, shortened: as §3
[10] = test system: Arabidopsis thaliana; assay: Inhibition of Arabidopsis thaliana AHAS catalytic subunit using pyruvate as substrate at 10 uM measured after 30 mins by colorimetric method relative to control
Procedure, shortened: (§4)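 Colorimetric assay in 50 mM potassium phosphate pH 7.0 with 50 mM pyruvate, 1 mM thiamine diphosphate, 10 mM MgCl2 and 10 μM FAD. Incubated 30 min at 37 °C for plant AHAS and 30 °C for fungal AHAS. Acetolactate formed was then quantified.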

[11] = test system: Brassica rapa subsp. oleifera; assay: Pre-emergence herbicidal activity against Brassica campestris assessed as reduction in growth at 300g/ha measured after 24 days green house pot method relative to control; assay type: functional; settings: 576 h
[12] = test system: Echinochloa crus-galli; assay: Pre-emergence herbicidal activity against Echinochloa crus-galli assessed as reduction in growth at 300g/ha measured after 24 days by green house pot method relative to control; assay type: functional; settings: 576 h
[13] = test system: Candida albicans; assay: Inhibition of Candida albicans AHAS catalytic subunit at 100 uM using pyruvate as substrate measured after 30 mins by colorimetric method relative to control; procedure, shortened: as §4
[14] = test system: Echinochloa crus-galli; assay: Post-emergence herbicidal activity against Echinochloa crus-galli assessed as reduction in growth at 300g/ha measured after 24 days by green house pot method relative to control; assay type: functional; settings: 576 h
[15] = test system: Digitaria adscendens; assay: Post-emergence herbicidal activity against Digitaria adscendens assessed as reduction in growth at 300g/ha measured after 24 days by based green house pot method relative to control; assay type: functional; settings: 576 h
[16] = test system: Brassica rapa subsp. oleifera; assay: Herbicidal activity against Brassica campestris L assessed as inhibition of rape root growth at 10 mg/l root growth incubated for 48 hrs relative to control; assay type: functional; procedure, shortened: as §2
[17] = test system: Candida albicans; assay: Antifungal activity against Candida albicans isolate g5 grown in YNB medium incubated for 24 hrs by microdilution method; assay type: functional; settings: isolate g5, 24 h; procedure, shortened: as §1
[18] = test system: Amaranthus retroflexus; assay: Pre-emergence herbicidal activity against Amaranthus retroflexus assessed as reduction in growth at 300g/ha measured after 24 days by green house pot method relative to control; assay type: functional; settings: 576 h
[19] = test system: Candida albicans; assay: Inhibition of Candida albicans AHAS catalytic subunit at 10 uM using pyruvate as substrate measured after 30 mins by colorimetric method relative to control; procedure, shortened: as §4
[20] = test system: Arabidopsis thaliana; assay: Inhibition of Arabidopsis thaliana AHAS catalytic subunit using pyruvate as substrate at 100 uM measured after 30 mins by colorimetric method relative to control; procedure, shortened: as §4
[21] = test system: Amaranthus retroflexus; assay: Post-emergence herbicidal activity against Amaranthus retroflexus assessed as reduction in growth at 300g/ha measured after 24 days by green house pot method relative to control; assay type: functional; settings: 576 h
[22] = test system: Candida albicans; assay: Antifungal activity against Candida albicans SC5314 grown in YNB medium incubated for 24 hrs by microdilution method; assay type: functional; settings: SC5314, 24 h; procedure, shortened: as §1
[23] = test system: Sclerotinia sclerotiorum; assay: Antifungal activity against Sclerotinia sclerotiorum assessed as reduction in growth at 50 mg/l by mycelium growth rate method relative to control; assay type: functional
Procedure, shortened: (§5)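 Mycelium growth rate method against S. sclerotiorum, P. capsici, P. piricola, R. cerealis, W. anthracnose and R. bakanae. Each compound tested at 50 mg/L, with chlorothalonil and PTB as controls. Relative inhibitory ratio (%) calculated from mycelial growth.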

[24] = test system: Fusarium fujikuroi; assay: Antifungal activity against Gibberella fujikuroi assessed as reduction in growth at 50 mg/l by mycelium growth rate method relative to control; assay type: functional; procedure, shortened: as §5
[25] = test system: Colletotrichum; assay: Antifungal activity against Colletotrichum (W. anthracnose) assessed as reduction in growth at 50 mg/l by mycelium growth rate method relative to control; assay type: functional; procedure, shortened: as §5
[26] = test system: Ceratobasidium cereale; assay: Antifungal activity against Rhizoctonia cerealis assessed as reduction in growth at 50 mg/l by mycelium growth rate method relative to control; assay type: functional; procedure, shortened: as §5
[27] = test system: Ceratobasidium cereale; assay: Antifungal activity against Rhizoctonia cerealis assessed as reduction in growth mycelium growth rate method relative to control; assay type: functional, organism-based
Procedure, shortened: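 EC50 against R. cerealis derived from mycelium growth-rate inhibition over a concentration series, using a probit fit: Probit = m(log10[I] − log10[EC50]) + 5.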

[28] = test system: Phytophthora capsici; assay: Antifungal activity against Phytophthora capsici assessed as reduction in growth at 50 mg/l by mycelium growth rate method relative to control; assay type: functional; procedure, shortened: as §5
[29] = test system: Severe acute respiratory syndrome-related coronavirus; assay: Inhibition of SARS coronavirus M protease using AVLQSGFRKK as substrate at 20 uM by FRET assay relative to control
Procedure, shortened: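 Purified SARS-CoV Mpro assayed by FRET. Protein, compound and substrate were preheated at 37 °C and oscillated. Fluorescence (ex 320/em 405 nm) was read every 5 s for 200 reads.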

[30] = test system: Botryosphaeria berengeriana; assay: Antifungal activity against Physalospora pyricola assessed as reduction in growth at 50 mg/l by mycelium growth rate method relative to control; assay type: functional; procedure, shortened: as §5
[31] = test system: Mythimna separata; assay: Insecticidal activity against Mythimna separata assessed as larval mortality at 600 mg/l by leaf-dip method; assay type: functional

Row | SMILES | inhibition at 300 g/ha [1] | inhibition at 300 g/ha [2] | MIC [3] | MIC [4] | inhibition (INH) [5] | MIC [7] | MIC [8] | inhibition [10] | inhibition at 300 g/ha [11] | inhibition at 300 g/ha [12] | inhibition [13] | inhibition at 300 g/ha [14] | inhibition at 300 g/ha [15] | inhibition (INH) [16] | MIC [17] | inhibition at 300 g/ha [18] | inhibition [19] | inhibition [20] | inhibition at 300 g/ha [21] | MIC [22] | other results
1 | COc1cc(OC)nc(Sc2ccc(F)cc2C(=O)O)n1 | 75.8% | 0% | 100 µg/mL (≈ 322 µM) | 25 µg/mL (≈ 80.6 µM) | 86% | 3.12 µg/mL (≈ 10.1 µM) | 100 µg/mL (≈ 322 µM) | 70.1% | 85.2% | 13.8% | 97.7% | 24.3% | 33% | 72% | 25 µg/mL (≈ 80.6 µM) | 61.1% | 73.7% | 100% | 50.6% | 25 µg/mL (≈ 80.6 µM) | inhibition at 500 µg/mL [6]: 47%; inhibition at 100 µg/mL [9]: 11.4%
2 | COc1cc(OC)nc(Sc2cccc(Cl)c2C(=O)O)n1 [PYRITHIOBAC] | 92.3% | 63.8% | > 100 µg/mL | > 100 µg/mL | 97% | > 100 µg/mL | > 100 µg/mL | 96% | 95.2% | 63.4% | 40% | 59.5% | 36.6% | 90.2% | > 100 µg/mL | 96.3% | 20% | 100% | 61.2% | > 100 µg/mL | inhibition at 50 µg/mL [23]: 64.8%; inhibition at 50 µg/mL [24]: 12.6%; inhibition at 50 µg/mL [25]: 45.3%; inhibition at 50 µg/mL [26]: 86.9%; EC50 [27]: 15.4 µg/mL (≈ 47.1 µM); inhibition at 50 µg/mL [28]: 44.7%; inhibition [29]: 12.2%; inhibition at 50 µg/mL [30]: 60.3%
3 | COc1cc(OC)nc(Sc2ccc(Br)cc2C(=O)O)n1 | 80.2% | 27% | > 100 µg/mL | > 100 µg/mL | 93.6% | > 100 µg/mL | > 100 µg/mL | 61% | 89.9% | 0% | 97% | 72.3% | 12.8% | 80.7% | > 100 µg/mL | 93.8% | 50.5% | 100% | 58.7% | > 100 µg/mL | inhibition at 50 µg/mL [23]: 63.9%; inhibition at 50 µg/mL [24]: 27.3%; inhibition at 500 µg/mL [6]: 0%; mortality at 600 µg/mL [31]: 65%; inhibition at 100 µg/mL [9]: 0%; inhibition at 50 µg/mL [25]: 40.5%; inhibition at 50 µg/mL [26]: 72.6%; inhibition at 50 µg/mL [28]: 33.3%; inhibition [29]: 0%; inhibition at 50 µg/mL [30]: 37.5%
